Data taken from ChEMBL document CHEMBL4118094, “Structure-Guided Design and Initial Studies of a Bifunctional MEK/PI3K Inhibitor (ST-168)” (ACS Med Chem Lett, 2017).
Calls of active or inactive are those of the source. The rule behind the calls is not given here.

Experiments:
[1] = target: PI3-kinase p110-delta/p85-alpha (Homo sapiens, UniProt O00329); assay: Inhibition of recombinant human full length His-tagged PI3K p110delta/p85alpha expressed in baculovirus expression system coexpressing PIK3R1 by TR-FRET assay
Summary of the method: (§1)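 PI3K isoform activity by fluorescence-based Adapta TR-FRET kinase assay. Values are the average of 3 experiments, each run in duplicate, given as mean ± SEM.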

[2] = target: PI3-kinase p110-alpha/p85-alpha (Homo sapiens, UniProt P42336); assay: Inhibition of recombinant human full length His-tagged PI3K p110alpha/p85alpha expressed in baculovirus expression system coexpressing PIK3R1 by TR-FRET assay; summary of the method: as §1
[3] = target: T1, Dual specificity mitogen-activated protein kinase kinase 1 (Homo sapiens, UniProt Q02750); assay: Inhibition of MEK1 in human A375 cell lysate assessed as reduction in ERK1/2 phosphorylation at Thr202/Tyr204 at 20 uM after 1 hr by Western blot analysis
Summary of the method: (§2)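 A375 cells (constitutive MEK1/PI3K pathway activation) incubated 1 h with compound at 20 µM against equimolar DMSO. Lysates immunoblotted: ERK1/2 phosphorylation for MEK1 activity, AKT Ser473 phosphorylation for PI3K activity.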

A-375 [4] = assay: Antitumor activity against human A375 cells xenografted in athymic Foxn1nu mouse assessed as tumor growth inhibition at 400 mg/kg, qd administered via oral gavage measured after 35 days by MRI imaging analysis; format: functional, organism-based
Summary of the method: (§3)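 Nude mice inoculated in the flank with 5 x 10^6 A375 cells in 100 µl. Dosing began once tumors exceeded 100 mm3, after randomization. Daily oral gavage at 400 mg/kg until sacrifice at 42 days; vehicle was 200 µl OraPlus. Tumor growth followed by MRI twice per week.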

Homo sapiens = species on record: Homo sapiens; assay: Inhibition of PI3K in human A375 cell lysate assessed as reduction in Akt phosphorylation at Ser473 residue at 20 uM after 1 hr by Western blot analysis; summary of the method: as §2
[5] = target: T1, Dual specificity mitogen-activated protein kinase kinase 1; assay: Inhibition of recombinant human GST-tagged MEK1 expressed in baculovirus infected Sf9 insect cells using inactive ERK2 as substrate preincubated for 30 mins followed by substrate addition measured after 2 hrs by kinase-glo reagent based bioluminescence assay
A-375 [6] = assay: Antiproliferative activity against human A375 spheroids at 20 uM after 72 hrs by calcein AM/ethidium homodimer 1 staining based fluorescence microscopy; format: functional, cell-based
Summary of the method: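 A375 melanoma spheroids exposed 72 h to compound at 20 µM; then stained with calcein AM (live, green) and ethidium homodimer-1 (dead, red). Read by fluorescence microscopy. Replicate experiments, representative images.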

A-375 [7] = assay: Antitumor activity against human A375 cells xenografted in athymic Foxn1nu mouse assessed as tumor growth inhibition at 400 mg/kg, qd administered via oral gavage for 42 days measured twice per week by MRI imaging analysis; format: functional, organism-based; summary of the method: as §3

PI3-kinase p110-alpha/p85-alpha, sequence (P27986 whole entry): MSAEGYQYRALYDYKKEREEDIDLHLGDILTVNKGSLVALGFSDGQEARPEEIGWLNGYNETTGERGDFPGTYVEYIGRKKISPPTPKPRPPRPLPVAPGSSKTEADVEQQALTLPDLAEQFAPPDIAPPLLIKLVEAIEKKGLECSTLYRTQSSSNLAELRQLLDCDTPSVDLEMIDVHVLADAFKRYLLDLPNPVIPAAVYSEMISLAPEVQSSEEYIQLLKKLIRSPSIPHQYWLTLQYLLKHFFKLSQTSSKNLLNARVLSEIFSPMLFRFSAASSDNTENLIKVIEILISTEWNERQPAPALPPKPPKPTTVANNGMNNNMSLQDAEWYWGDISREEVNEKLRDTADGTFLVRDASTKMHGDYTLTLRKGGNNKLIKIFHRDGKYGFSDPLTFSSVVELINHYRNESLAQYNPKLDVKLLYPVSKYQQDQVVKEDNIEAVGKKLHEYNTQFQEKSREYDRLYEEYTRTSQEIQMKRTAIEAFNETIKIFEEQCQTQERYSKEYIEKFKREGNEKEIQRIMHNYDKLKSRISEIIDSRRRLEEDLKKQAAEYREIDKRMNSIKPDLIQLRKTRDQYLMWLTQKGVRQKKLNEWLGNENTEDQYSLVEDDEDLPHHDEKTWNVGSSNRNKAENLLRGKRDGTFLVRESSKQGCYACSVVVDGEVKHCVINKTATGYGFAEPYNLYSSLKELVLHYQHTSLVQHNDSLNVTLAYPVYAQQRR
PI3-kinase p110-alpha/p85-alpha, sequence (P42336 whole entry): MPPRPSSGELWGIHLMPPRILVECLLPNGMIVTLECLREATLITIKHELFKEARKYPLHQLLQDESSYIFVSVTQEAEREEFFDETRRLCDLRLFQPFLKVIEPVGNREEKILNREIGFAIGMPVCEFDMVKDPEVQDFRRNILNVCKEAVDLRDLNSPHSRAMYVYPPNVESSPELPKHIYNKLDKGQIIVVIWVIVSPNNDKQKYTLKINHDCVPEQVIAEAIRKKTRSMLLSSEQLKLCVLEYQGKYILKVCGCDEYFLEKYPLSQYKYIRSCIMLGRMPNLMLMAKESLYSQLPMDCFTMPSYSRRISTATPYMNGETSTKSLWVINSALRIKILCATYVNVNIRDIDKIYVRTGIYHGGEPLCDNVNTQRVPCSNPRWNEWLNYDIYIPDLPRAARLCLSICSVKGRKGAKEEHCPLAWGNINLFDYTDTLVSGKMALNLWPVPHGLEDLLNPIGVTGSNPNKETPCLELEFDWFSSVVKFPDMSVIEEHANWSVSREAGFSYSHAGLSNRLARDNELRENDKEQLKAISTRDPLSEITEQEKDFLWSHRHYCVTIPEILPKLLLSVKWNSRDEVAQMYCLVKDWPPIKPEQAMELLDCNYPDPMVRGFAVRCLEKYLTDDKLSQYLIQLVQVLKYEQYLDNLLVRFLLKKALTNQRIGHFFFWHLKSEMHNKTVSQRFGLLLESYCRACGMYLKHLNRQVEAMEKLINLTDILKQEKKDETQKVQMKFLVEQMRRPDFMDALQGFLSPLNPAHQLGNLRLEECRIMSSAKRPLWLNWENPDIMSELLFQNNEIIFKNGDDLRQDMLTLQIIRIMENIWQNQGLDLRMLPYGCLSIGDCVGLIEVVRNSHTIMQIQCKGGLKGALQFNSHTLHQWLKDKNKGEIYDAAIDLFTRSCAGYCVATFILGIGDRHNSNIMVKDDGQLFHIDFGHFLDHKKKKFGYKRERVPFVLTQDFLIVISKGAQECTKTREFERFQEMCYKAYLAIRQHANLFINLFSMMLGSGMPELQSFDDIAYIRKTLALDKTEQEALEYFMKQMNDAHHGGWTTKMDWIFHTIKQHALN
PI3-kinase p110-delta/p85-alpha, sequence (P27986 whole entry, canonical isoform): as the sequence (P27986 whole entry) above
PI3-kinase p110-delta/p85-alpha, sequence (O00329 whole entry, canonical isoform): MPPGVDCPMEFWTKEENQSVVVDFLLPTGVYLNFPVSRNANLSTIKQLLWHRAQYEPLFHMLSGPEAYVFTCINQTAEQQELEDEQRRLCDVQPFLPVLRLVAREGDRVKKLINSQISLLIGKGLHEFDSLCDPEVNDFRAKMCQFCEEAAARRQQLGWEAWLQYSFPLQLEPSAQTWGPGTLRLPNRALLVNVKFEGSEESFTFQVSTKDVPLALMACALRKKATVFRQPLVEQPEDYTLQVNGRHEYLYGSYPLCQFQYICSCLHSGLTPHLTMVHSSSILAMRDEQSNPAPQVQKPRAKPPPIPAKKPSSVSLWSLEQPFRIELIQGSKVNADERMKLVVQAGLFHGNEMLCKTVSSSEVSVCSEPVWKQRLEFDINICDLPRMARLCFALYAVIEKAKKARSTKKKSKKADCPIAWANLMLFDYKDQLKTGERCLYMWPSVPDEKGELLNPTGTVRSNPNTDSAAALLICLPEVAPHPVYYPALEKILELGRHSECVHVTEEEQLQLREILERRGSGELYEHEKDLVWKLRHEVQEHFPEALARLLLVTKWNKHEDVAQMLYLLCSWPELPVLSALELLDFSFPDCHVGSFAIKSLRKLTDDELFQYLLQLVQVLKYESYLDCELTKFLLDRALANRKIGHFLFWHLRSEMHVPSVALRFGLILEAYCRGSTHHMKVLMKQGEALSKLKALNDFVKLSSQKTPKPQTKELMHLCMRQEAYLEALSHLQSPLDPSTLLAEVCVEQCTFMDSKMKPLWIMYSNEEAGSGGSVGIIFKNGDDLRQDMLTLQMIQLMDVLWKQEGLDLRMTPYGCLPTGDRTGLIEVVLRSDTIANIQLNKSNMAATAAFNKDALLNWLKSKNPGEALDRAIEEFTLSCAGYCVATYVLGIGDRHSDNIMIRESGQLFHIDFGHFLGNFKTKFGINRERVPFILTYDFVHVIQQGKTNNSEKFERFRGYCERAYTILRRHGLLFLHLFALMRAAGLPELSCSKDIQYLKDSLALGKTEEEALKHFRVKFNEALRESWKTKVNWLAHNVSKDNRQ
T1 sequence (Q02750 whole entry): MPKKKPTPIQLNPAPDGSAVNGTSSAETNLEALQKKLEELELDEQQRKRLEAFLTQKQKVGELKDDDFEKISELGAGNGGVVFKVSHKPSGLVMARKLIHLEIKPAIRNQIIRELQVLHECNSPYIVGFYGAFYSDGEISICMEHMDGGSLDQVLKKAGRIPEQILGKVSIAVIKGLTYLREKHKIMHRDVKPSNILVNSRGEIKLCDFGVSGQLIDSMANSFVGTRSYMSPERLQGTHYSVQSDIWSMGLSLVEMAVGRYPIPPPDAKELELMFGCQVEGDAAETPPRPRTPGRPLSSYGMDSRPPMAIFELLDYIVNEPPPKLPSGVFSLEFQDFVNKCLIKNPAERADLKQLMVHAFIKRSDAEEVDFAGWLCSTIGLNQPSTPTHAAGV

Row | Compound | IC50 [1] | IC50 [2] | inhibition [3] | inhibition (Homo sapiens) | IC50 [5] | TGI (A-375 [4]) | Activity (A-375 [6]) | TGI (A-375 [7])
1 | FC(F)c1nc2ccccc2n1-c1nc(N2CCNCC2)nc(N2CCOCC2)n1 | 142 nM | 180 nM |  |  |  |  |  | 
2 | O=C(NOCCOCCOCCOCCC(=O)N1CCN(c2nc(N3CCOCC3)nc(-n3c(C(F)F)nc4ccccc43)n2)CC1)c1ccc(F)c(F)c1Nc1ccc(I)cc1F | 41.7 nM | 69.2 nM | Active | Active | 182 nM | Active | Active | 
3 | O=C(NOCCOCCOCCOCCN1CCN(c2nc(N3CCOCC3)nc(-n3c(C(F)F)nc4ccccc43)n2)CC1)c1ccc(F)c(F)c1Nc1ccc(I)cc1F | 942 nM | 191 nM | Active | Active | 398 nM |  | Active | Active

Compounds with a lower IC50 [1], results first:

Row | IC50 [1] | IC50 [2] | inhibition [3] | inhibition (Homo sapiens) | IC50 [5] | Compound | TGI (A-375 [4]) | Activity (A-375 [6]) | TGI (A-375 [7])
4 | 2.9 nM | 8.2 nM |  |  |  | CC(=O)N1CCN(c2nc(N3CCOCC3)nc(-n3c(C(F)F)nc4ccccc43)n2)CC1 |  |  | 
5 | 1.3 nM | 11.5 nM |  |  |  | NOCCOCCOCCOCCC(=O)N1CCN(c2nc(N3CCOCC3)nc(-n3c(C(F)F)nc4ccccc43)n2)CC1 |  |  | 
